# Screening data deposited in PubChem BioAssay by The Scripps Research Institute Molecular Screening Center.
# Shown are actives, neighbours in structure and some others; about 4.5% of the full set was active somewhere.
# TAAR1 antagonist: human TAAR1 antagonists, primary screen, Fluo-8 calcium fluorescence, CHO RD-HGA16 cells. inhibition, % at 3 µM. Trace amine-associated receptor 1 (Homo sapiens), Q96RJ0. antagonist. 360,000 compounds, 1.5% hits;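 active = inhibition above a per-plate cutoff, the mean inhibition of test compounds on that plate plus 3 SD, cut at about 49% in these data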;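 also: 0% = DMSO plus EC80 beta-PEA response and 100% = DMSO alone without agonist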
# Target sequence (Q96RJ0 whole entry, looked up): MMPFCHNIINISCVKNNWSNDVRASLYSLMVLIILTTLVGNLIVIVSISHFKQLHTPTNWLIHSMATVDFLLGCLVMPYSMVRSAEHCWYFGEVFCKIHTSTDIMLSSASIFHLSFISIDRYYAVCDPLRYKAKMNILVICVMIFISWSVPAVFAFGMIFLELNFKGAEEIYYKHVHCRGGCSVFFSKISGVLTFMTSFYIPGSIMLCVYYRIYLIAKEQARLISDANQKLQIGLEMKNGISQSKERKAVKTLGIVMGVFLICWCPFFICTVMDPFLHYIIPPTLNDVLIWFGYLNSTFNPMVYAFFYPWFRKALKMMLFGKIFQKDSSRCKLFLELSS
#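 test system = CHO RD-HGA16 cells bearing hTAAR1 | replication = singlicate | controls = DMSO-only wells and EC80 β-PEA-stimulated wells | reagent = EC80 β-phenethylamine stimulus | read-out basis = percent inhibition of PEA-evoked calcium signal, max/basal emission ratio | schedule = seeding 17-24 h prior, 75-min 37 °C, 30-min RT dye loading | signal = kinetic Fluo-8 calcium fluorescence measurement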
# TAAR1 ag: human TAAR1 agonists, primary screen, Fluo-8 calcium fluorescence, CHO RD-HGA16 cells; Trace amine-associated receptor 1 (Homo sapiens), Q96RJ0; vehicle wells 0%, saturating PEA agonist 100%; activation, % at 3 µM; 360,000 compounds, 0.99% hits;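 active = activation above the mean activation of all test compounds in the run plus 3 SD, cut at about 38% in these data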
#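 System: CHO-derived RD-HGA16 cells with stable Gα16 and human TAAR1 / Times: 17-24 h plating, Fluo-8 75 min 37 °C, 30 min RT / Technique: calcium-sensitive Fluo-8 signal, excitation 470-495, emission 515-575 nm / Measure: % activation relative to PEA EC100 response / Benchmarks: DMSO and PEA EC100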
# OX1R antag-1: antagonists of human orexin 1 receptor (OX1R); Orexin/Hypocretin receptor type 1 (Homo sapiens), O43613; OX1R-expressing cells, FRET antagonist read-out; inhibition, % at 6.6 µM; 330,000 compounds, 1.8% hits; AID 485270, 2010; in the data active = inhibition mostly above about 38%, no sharp cut-off; inactive = mostly below about 40%;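 also: 0% = agonist challenge alone and 100% = reference antagonist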
# Target sequence (O43613 whole entry, looked up): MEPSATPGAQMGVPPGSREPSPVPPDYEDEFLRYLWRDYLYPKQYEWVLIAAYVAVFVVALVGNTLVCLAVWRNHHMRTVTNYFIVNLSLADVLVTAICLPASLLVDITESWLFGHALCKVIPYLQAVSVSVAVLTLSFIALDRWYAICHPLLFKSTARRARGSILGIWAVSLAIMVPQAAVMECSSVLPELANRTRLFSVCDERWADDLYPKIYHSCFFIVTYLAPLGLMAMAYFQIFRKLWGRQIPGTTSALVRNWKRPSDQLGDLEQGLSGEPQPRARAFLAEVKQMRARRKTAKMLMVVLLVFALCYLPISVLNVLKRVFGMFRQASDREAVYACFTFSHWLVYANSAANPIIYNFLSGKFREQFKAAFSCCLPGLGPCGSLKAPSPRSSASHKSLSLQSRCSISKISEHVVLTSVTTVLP
# CHO parental Ca: ATP-evoked calcium signal inhibitors, parental CHO, primary screen, counter-screen for OX1R antagonist project, cell-based, fluorescence, Fluo-8 calcium dye; parental CHO-K1, ATP-induced calcium, Fluo-8 fluorescence; inhibition, % at 5.6 µM; 330,000 compounds, 0.63% hits; AID 463079, 2010;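 active = inhibition above that plate's mean sample inhibition plus 3 SD, cut at about 26% in these data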;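 also: 0% = ATP-challenged DMSO wells and 100% = DMSO wells without ATP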
#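 Material – parental CHO cells · Reagent – ATP stimulus · Compound – single nominal dose of 5.6 µM per compound · Detection – Fluo-8 fluorescence · Read-out basis – percent inhibition of calcium signal · Controls – ATP-challenged DMSO wells low, unchallenged DMSO wells high · Repeats – no replicates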
# OX1R antag-2: OX1R (HCRTR1) antagonists, primary screen, fluorescence, CHO/OX1R cells, Fluo-8 calcium, orexin A; Orexin/Hypocretin receptor type 1 (Homo sapiens), O43613; Fluo-8 calcium fluorescence; inhibition, % at 5 µM; 330,000 compounds, 0.43% hits; AID 434989, 2010;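 active = inhibition above its plate's threshold, mean inhibition of all tested compounds on the plate plus 3 SD, cut at about 37% in these data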;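 also: 0% = orexin A challenge wells and 100% = SB-334867-A antagonist wells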
# GPR7 antagonist: GPR7 receptor antagonists, primary screen, cell-based, fluorescence, single concentration | Neuropeptides B/W receptor type 1 (Homo sapiens), P48145 | GPR7-expressing cells, fluorescence antagonist assay | inhibition, % at 4.4 µM | 290,000 compounds, 1.1% hits | AID 1861, 2009; in the data active = inhibition above about 16%, passing the limit was not always enough;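 also: cells stimulated with the agonist NPW; 0% = agonist with vehicle and 100% = vehicle without agonist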
# TAAR1 nonsel count: nonselective antagonists in TAAR1 counter-screen cells, counter-screen for hTAAR1 antagonist project, cell-based, fluorescence, calcium; shares compounds with TAAR1 antagonist; counterscreen cell line, antagonist mode; inhibition, % at 3 µM; 2,400 compounds, 77% hits; AID 651780, 2012; in the data active = inhibition above about 22%;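 also: CHO-Ga16 host cells stimulated with ATP at an EC80 level; 0% = agonist EC80 plus vehicle and 100% = vehicle without agonist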
# TAAR1 antag conf: human TAAR1 antagonists, retest of hits, confirmation, cell-based, fluorescence; TAAR1-expressing cells, fluorescence antagonist read-out; 2,400 compounds, 40% hits; AID 651785, 2012; inhibition, % at 3 µM; shares compounds with TAAR1 antagonist; in the data active = inhibition above about 49%;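 also: CHO-Ga16 host cells challenged with agonist PEA near its EC80; 0% = agonist at EC80 plus vehicle and 100% = vehicle with no agonist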
# Ga16 ag counter: calcium activation in Ga16-expressing cells, counter-screen for TAAR1 antagonist project, cell-based, fluorescence | shares compounds with TAAR1 antagonist | agonist counterscreen | activation, % at 3 µM | 2,400 compounds, 18% hits | AID 651953, 2012; in the data active = activation above about 12%;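 also: 0% = vehicle wells and 100% = saturating stimulus response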
# TAAR1 ag counter: TAAR1 activation by candidate antagonists – cell-based, fluorescence, counter-screen for TAAR1 antagonist project; activation, % at 3 µM; 2,400 compounds, 2% hits; hTAAR1 cell line, agonist mode; shares compounds with TAAR1 antagonist; in the data active = activation above about 37%;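 also: CHO cells stably expressing TAAR1 with calcium dye readout; 0% = DMSO vehicle and 100% = full agonist response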
# * = called active by the depositor; . = no result given.
SMILES,TAAR1 antagonist,TAAR1 ag,OX1R antag-1,CHO parental Ca,OX1R antag-2,GPR7 antagonist,TAAR1 nonsel count,TAAR1 antag conf,Ga16 ag counter,TAAR1 ag counter
Brc1ccccc1-c1nc2c3ccccc3ncn2n1,52.7*,9.0,20.6,-30.0,-17.0,.,12.9,14.3,9.8,15.4
CC1(C)CC=CC(COC(=O)c2ccccc2C(=O)O)C1 (stereo not drawn),-6.3,1.0,.,.,.,.,.,.,.,.
Cc1nc2c(OCc3ccc(C(F)(F)F)cc3)cccn2c1N(C)CC1CC1,-17.8,0.9,.,.,.,.,.,.,.,.
O=C(c1ccc(NS(=O)(=O)c2ccc(F)cc2)cc1)N1CCCCC1,-5.9,3.8,14.3,-0.4,1.8,.,.,.,.,.
CC(=O)Nc1ccc(S(=O)(=O)N[C@@H](C)C(=O)OCC(=O)NC2CCCC2)cc1,-6.0,1.1,3.5,-14.2,-15.3,.,.,.,.,.
CCO[C@@H]1OC(C(=O)N2CCN(Cc3ccc4c(c3)OCO4)CC2)=C[C@H](C2CCCCC2)[C@H]1CCCO,66.9*,14.7,29.4,-19.8,-12.2,16.3,29.1*,44.8,8.6,7.0
CCCCNC(=O)C1(C)CCCCN1C(=O)c1ccc(F)c(C)c1 (stereo not drawn),-17.6,1.2,.,.,.,.,.,.,.,.
CN(c1ccccc1)S(=O)(=O)c1ccc(C(=O)NCc2ccc(F)cc2)cc1,63.9*,15.8,3.5,3.3,15.0,.,41.7*,58.3*,12.2*,10.4
CCOC(=O)C1(Cc2ccc(OC)cc2)CCN(S(C)(=O)=O)CC1,-11.5,5.6,16.4,-7.1,-16.1,-2.2,.,.,.,.
COc1ccc2cc(C3=CC(=O)CC(C)(C)C3=O)ccc2c1,60.7*,6.6,.,.,.,.,26.5*,43.5,6.5,5.8
CCOc1ccc(CCn2c(-c3ccco3)nc3ccccc3c2=O)cc1OCC,57.8*,12.8,17.5,-17.3,-22.3,-10.7,30.9*,45.0,7.2,5.5
CCN(Cc1ccccc1)Cc1nc(CCc2ccccc2)no1,17.4,4.8,2.9,-19.0,-14.1,-18.2,.,.,.,.
COc1ccc(CC2=C(O)c3ccccc3C(=O)C2=O)cc1,-9.7,-0.4,33.6,-3.8,-0.9,-3.7,.,.,.,.
Cc1cc(-c2cc(NC(=O)Cc3c[nH]c4ccccc34)ccc2Nc2cccnc2)ccc1F,62.9*,9.4,.,.,.,.,26.8*,34.7,4.9,0.3
CCN(CC)S(=O)(=O)c1cccc(NC(=O)CN2C(=O)c3ccc([N+](=O)[O-])cc3C2=O)c1,-9.6,6.9,42.9,-9.9,-27.9,-3.2,.,.,.,.
COc1ccc(N=Nc2nc(-c3ccccc3)c(-c3ccccc3)[nH]2)cc1,36.1,-1.5,18.6,-17.7,-20.2,-6.7,.,.,.,.
O=C(Nc1ccccc1N1CCOCC1)c1cc(-c2ccco2)nc2ccccc12,61.7*,17.5,33.5,-43.9,-21.5,-18.3,29.3*,48.9*,7.9,8.8
Cc1nc(-c2cccc(NC(=O)COc3ccc(Cl)cc3)c2)cs1,54.7*,0.2,.,.,.,-21.4,30.1*,43.0,5.0,-0.3
COc1ccc(CN(Cc2ccccn2)C(=O)CN2C(=O)C(C)Oc3ccccc32)cc1 (stereo not drawn),51.8*,14.9,28.5,-11.5,-13.7,-8.8,28.9*,49.2*,10.7,11.6
CCO[C@H]1OC(C(=O)NCc2nc3ccccc3[nH]2)=C[C@@H](c2csc3ccccc23)[C@@H]1CCCO,53.6*,28.7,21.3,-20.9,-18.2,-9.8,25.6*,31.3,6.1,4.7
Fc1cccc(-c2c(-c3ccccc3)ncc3cc(F)ccc23)c1,72.1*,23.4,6.0,-30.8,-25.3,.,11.3,23.2,6.9,11.8
O=C(CC[C@H]1O[C@@H](n2cnc3c(NC(=O)c4ccccc4)ncnc32)[C@H](O)[C@@H]1O)NCc1ccc(OC(F)(F)F)cc1,7.6,2.5,.,.,.,.,.,.,.,.
Cc1ccc(NC(=O)CN2CCN(S(=O)(=O)c3ccc(F)cc3)CC2)cc1C,1.8,8.6,6.6,-10.0,-13.8,.,.,.,.,.
COc1cc(/C=C2\SC(=S)N(CCC(=O)Nc3cccc(O)c3)C2=O)cc(OC)c1OC,88.0*,13.6,6.7,-10.7,-8.8,-18.3,35.8*,58.3*,10.7,10.7
Cc1cn([C@H]2C[C@H](O)[C@@H](CNC(=O)CNC(=O)CN)O2)c(=O)[nH]c1=O,-7.6,0.0,.,.,.,.,.,.,.,.
CCN(CC)C(=O)CSc1nc(Cc2ccccc2)nc2ccccc12,-7.2,2.7,.,.,.,-11.4,.,.,.,.
Cc1ccccc1Cn1nc(C)c(NC(=O)c2sc3ccccc3c2Cl)c1C,55.3*,8.7,24.1,-25.6,-15.5,-13.3,26.1*,41.5,4.8,4.0
Cc1ccc(C)c(N2CCN(C(=O)CCCOc3cc(=O)n(C)c4ccccc34)CC2)c1,54.0*,25.4,18.0,-14.4,-18.8,-11.3,38.8*,56.5*,12.8*,16.4
COc1ccc(CCNC(=O)c2ccc(OCc3c(C)noc3C)c(OC)c2)cc1,22.5,7.1,11.2,-16.0,-26.4,.,.,.,.,.
CCCCN(Cc1cc2ccccc2[nH]c1=O)S(=O)(=O)c1ccc(C)cc1,62.5*,-0.1,3.8,-15.1,-30.9,-12.7,13.6,37.6,6.4,12.1
